Bioassay records: PubChem, The Scripps Research Institute Molecular Screening Center
ROCK2 inh – ROCK2 (human) kinase inhibition; AID 604; purified ROCK2, Kinase-Glo ATP depletion luminescence; O75116; actives 0.35% (n = 60,000); inhibition, % at 6 µM;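 active = inhibition above the screen-wide mean inhibition plus 3 SD, cut at about 18% in these data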
JNK3 blocker – inhibitors of human JNK3 kinase | P53779 | purified JNK3 kinase activity, HTS | inhibition, % at 8 µM | actives 0.61% (n = 60,000); in the data active = inhibition above about 17%
SF-1 act – activators of human nuclear receptor SF-1; AID 522; activation, % at 10 µM; Q13285; CHO-K1 Gal4-SF-1 LBD luciferase reporter; % increase over DMSO SF-1-specific signal; actives 1.9% (n = 65,000);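 active = activation above the mean activation of all tested compounds plus 3 SD, cut at about 50% in these data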
Target sequence (Q13285 whole entry, looked up, the tested form may be a part): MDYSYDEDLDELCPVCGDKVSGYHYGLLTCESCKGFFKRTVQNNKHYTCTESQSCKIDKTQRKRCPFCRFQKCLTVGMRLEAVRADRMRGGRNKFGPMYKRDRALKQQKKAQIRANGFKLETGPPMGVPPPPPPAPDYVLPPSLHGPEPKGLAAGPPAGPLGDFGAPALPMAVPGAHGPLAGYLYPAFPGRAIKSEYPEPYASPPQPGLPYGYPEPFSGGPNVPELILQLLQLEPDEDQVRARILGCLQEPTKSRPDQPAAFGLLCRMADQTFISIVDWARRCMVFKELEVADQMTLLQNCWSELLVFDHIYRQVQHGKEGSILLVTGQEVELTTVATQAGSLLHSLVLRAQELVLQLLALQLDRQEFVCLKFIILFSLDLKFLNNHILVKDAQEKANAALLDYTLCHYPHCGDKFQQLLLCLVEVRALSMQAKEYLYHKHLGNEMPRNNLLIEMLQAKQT
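Compound – one dose, 10 µM compound, 1% DMSO · Test system – transient Gal4-SF-1 LBD reporter, CHO-K1 · Input – 4,000 cells in each well · Read-out basis – percent activation relative to DMSO median and mock-transfected background · Replicates – single measurement per compound · Technique – steady-glow luciferase luminescence, read after 15 min reagent incubation · Timing – 20 h compound treatment, 37 °C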
PKA inh – blocks human protein kinase A activity | actives 0.1% (n = 65,000) | P17612 | PKA Kemptide phosphorylation, Kinase-Glo ATP luminescence | inhibition, % at 6 µM | AID 524;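 active = inhibition above the screen-wide mean inhibition plus 3 SD, cut at about 21% in these data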
RORa activator – RORA (human) activation. actives 1.5% (n = 65,000). activation, % at 10 µM. AID 560. CHO-K1 Gal4-RORA LBD luciferase reporter, luminescence; percent increase over mock-subtracted basal signal;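 active = activation above the mean of all tested compounds plus 3 SD, cut at about 49% in these data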
MMP13 inh – MMP13 (human) collagenase inhibition. P45452. MMP-13 fTHP FRET cleavage, Mca fluorescence. inhibition, % at 4 µM. actives 0.07% (n = 65,000). AID 570;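 active = inhibition above the mean of compound-free control plate wells plus 3 SD, cut at about 14% in these data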
Of the large screens only hits and unclear results are named; the others gave an inactive call. An excerpt weighted towards active compounds, which were near 3.4% of everything screened.

COc1ccc2c(c1)CCc1c(C(=O)NC3CCCCC3)noc1-2	SF-1 act 54.1
CCCCCn1c(=NC(C)=O)c(C#N)cc2c(=O)n3cccc(C)c3nc21	none
Cn1c(SCc2ccc(F)cc2)nnc1-c1ccccn1	SF-1 act 64
COc1c(C)cccc1C(=O)Nc1ccc(N2CCN(S(C)(=O)=O)CC2)cc1	SF-1 act 107
CCN(CC)c1ccc(NC(=O)c2cccc(C)c2OC)c(C)c1	SF-1 act 66, RORa activator 73
CCn1cnc2cc(NCc3ccncc3)ccc21	none
COc1ccc2nc(N3CCCC(C(=O)NCCCN4CCN(C)CC4)C3)sc2c1 (stereo not drawn)	none (no result: ROCK2 inh, JNK3 blocker)
CCN(Cc1ccccc1)S(=O)(=O)c1ccc(S(=O)(=O)N2CCN(CCC#N)CC2)cc1	none
Clc1ccc(-c2nnc(-c3ccco3)o2)cc1	RORa activator 50
COc1ccc(CNc2ccc(C(=O)O)cc2)cc1	SF-1 act 78.0
CCCn1c(=O)c(C(=O)Nc2nnc(C)s2)c(O)c2ccccc21	none
CC1CC(C)CN(Cc2nc3c(c(=O)n(C)c(=O)n3C)n2Cc2ccccc2Cl)C1 (stereo not drawn)	none
Cc1ccc(CNc2ccc3c(c2)ncn3C)cc1	SF-1 act 57.1, RORa activator 63.0
Cc1nnc(Sc2nc(Sc3nnc(C)s3)nc(N3CCN(C)CC3)n2)s1	none
CCc1ccc2[nH]c(=O)c(C(c3nnnn3CCOC)N3CCN(c4ccccc4)CC3)cc2c1 (stereo not drawn)	none
COc1c(C)cccc1C(=O)Nc1ccc(CN2CCOCC2)cc1	SF-1 act 62
O=C1C(C2=C(O)c3ccccc3C2=O)=Nc2ccccc21	none
CCCOC(=O)c1ccc(OCC(O)Cn2c(C)nc3ccccc32)cc1 (stereo not drawn)	none
CCCCCCC(=O)c1c(C)[nH]c(C(=O)OCC)c1C	SF-1 act 53
CN(C)c1ccc(/C=C/c2ccncc2)cc1	RORa activator 73
COc1ccccc1NC(=O)Nc1nnc(C(C)C)s1	SF-1 act 52.9
CCCN1C=CC(=C2C(=O)c3ccccc3C2=O)C=C1	JNK3 blocker 56
COc1cc(C2NC(=O)NC(C)=C2C(=O)OCc2ccccc2)ccc1O (stereo not drawn)	JNK3 blocker 20
CC1CCc2c(sc3nc(C4CC4)nc(SCC(=O)NCc4ccco4)c23)C1 (stereo not drawn)	none
CCC1CCCCN1Cc1nc2c(c(=O)n(C)c(=O)n2C)n1Cc1cccc2ccccc12 (stereo not drawn)	none
O=c1[nH]c(NCc2ccco2)nnc1Cc1ccccc1Cl	none (no result: ROCK2 inh, JNK3 blocker)
Cn1c(SCc2ccccn2)nnc1-c1cnccn1	none
CCn1c(N)c(C(=O)NC2CCCCC2)sc1=S	none
COc1ccc(OC)c2sc(NC(=O)c3ccc(Br)s3)nc12	SF-1 act 53
COCCOC(=O)c1[nH]c2c(c1C)C(=O)CC(c1cc(OC)ccc1OC)C2 (stereo not drawn)	RORa activator 75
Cc1ccc(C(=O)Nc2ccc3c(c2)ncn3C)cc1	RORa activator 52.0
Cc1cc2c(cc(C(=O)OCC(=O)NCc3cccs3)n2C(C)C)o1	RORa activator 56.6
COn1cnnc1-c1ccccc1	none
CCN1C=CC(=C2C(=O)c3ccccc3C2=O)C=C1	JNK3 blocker 62
O=C(c1cc(-c2cccs2)on1)N1CCCc2ccccc21	none
COC(=O)c1cccc(C(=O)Nc2ccc(C)cc2)n1	SF-1 act 50
Cc1cccc(NC(=O)c2cnc3scc(C)n3c2=O)c1	RORa activator 50
COc1ccc(NC(=O)CN(C)S(=O)(=O)c2ccc3c(c2)OCCO3)c2ncccc12	none
O=C1C(=O)N(CCCn2ccnc2)C(c2cccnc2)/C1=C(/O)c1ccc(Br)cc1 (stereo not drawn)	none (no result: ROCK2 inh, JNK3 blocker)
C=CCc1c(C)c(C#N)c2nc3ccccc3n2c1N1CCN(C)CC1	none
Cn1c(SCc2ccc(Br)cc2)nnc1-c1ccncc1	PKA inh 25
CCOc1ccc(/C=C\C(C)=N\O)cc1	RORa activator 72.3
Cc1c(C(=O)OCC(C)C)[nH]c2c1C(=O)CC(c1ccco1)C2 (stereo not drawn)	none
COC(=O)C1=C(N)Oc2cc(N(C)C)ccc2C1c1ccccc1OC (stereo not drawn)	RORa activator 49.2
CC(C)(C)C1=Nn2c(nnc2-c2ccco2)SC1	none
O=C(CCC(=O)c1ccc[nH]1)c1ccc(Cl)cc1	SF-1 act 51.9
O=C(COc1ccc(F)c(Cl)c1)c1ccc[nH]1	none
C=CCOc1cccc(C2/C(=C(/O)c3ccccc3)C(=O)C(=O)N2CCCN2CCOCC2)c1 (stereo not drawn)	none
CCCCOc1ccc(-c2nnc(-c3ccncc3)o2)cc1	RORa activator 59
Cn1c(SCc2ccccc2F)nnc1-c1cnccn1	RORa activator 65
O=C(Nc1ccc2sccc2c1)c1ccc(Cl)s1	SF-1 act 60
CC(=NCc1ccco1)c1c(C)[nH]n(-c2nc3ccccc3s2)c1=O	JNK3 blocker 20
CC1CCN(C(=O)CSc2ccc3nnc(-c4ccc(F)cc4)n3n2)CC1	none
COC(=O)NC1CSCC1OC(=O)CN1C(=O)c2ccccc2C1=O (stereo not drawn)	none
O=C(CC(Nc1ccc(F)cc1)C(=O)O)c1ccccc1 (stereo not drawn)	RORa activator 62
O=C(CCn1nnc(-c2cccs2)n1)NCc1ccccc1Cl	none
CCC(=O)N1CCc2cc(Br)cc(S(=O)(=O)N3CCN(c4ccccn4)CC3)c21	none (no result: ROCK2 inh, JNK3 blocker)
CN1CCN(/C=N/c2c(C#N)cnn2Cc2ccccc2)CC1	none
COC(=O)C1=C(C)N2C(=O)CSC2=NC1c1ccc2c(c1)OCO2 (stereo not drawn)	none
Cc1nn(C(=O)c2cccs2)c(N)c1-c1ccccc1	SF-1 act 54, RORa activator 57
CC(C)C(=O)Nc1ccc(NC(=O)c2ccccn2)cn1	RORa activator 51 (no result: ROCK2 inh, JNK3 blocker)
C=CCN1C(=O)/C(=C2/Sc3ccccc3N2CCCS(=O)(=O)O)SC1=S	MMP13 inh 16
COC(=O)C1=C(N)Oc2cc(C)n(CC3CCCO3)c(=O)c2C1c1ccccc1OC (stereo not drawn)	none
C=CCN1C(=O)/C(=C2/Sc3ccccc3N2C)SC1=Nc1c(C)n[nH]c1C	none
COc1ccccc1-c1nnc(NC(C)=O)s1	RORa activator 78.5
O=C(NC1CCCC1)c1cc(-c2cccs2)on1	RORa activator 109
Cc1ccc(NC(=O)c2cc(C)on2)cc1	SF-1 act 60
O=C(NC1CCCCC1)c1cc(-c2ccco2)on1	SF-1 act 58
O=C1CCCC(O)=C1C=Nc1ccc(O)cc1	SF-1 act 56
Cc1ccc(-c2noc(-c3cccs3)n2)cc1	none
COc1ccc(/C=C/C2=NC(=C\N(C)C)/C(=O)O2)cc1	SF-1 act 50
COc1cc(C2c3c(oc4ccccc4c3=O)C(=O)N2Cc2ccncc2)ccc1O (stereo not drawn)	none
CC1=NN(c2ccccc2)C(=O)C1	ROCK2 inh 19
COC(=O)c1ccc(NC(=O)c2ccc3c(c2)OCO3)cc1	SF-1 act 53.3
